≈ marks a conversion by molar mass, not a printed value. Calls of active or inactive are those of the source. The calls are words filed in the database; no cut-off is given here.
How the values were obtained:
[1] = test system: Leptospira interrogans serovar Autumnalis; assay: Antibacterial activity against Leptospira interrogans serovar Autumnalis N2 at 62.5 ug/mL after 2 hrs by micro dilution assay; type: functional
Outline: (§1)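 Preliminary screen by broth microdilution against L. interrogans serovar Autumnalis strain N2, each compound at 500, 250, 125, 62.5 and 31.25 µg/mL. Growth at each concentration was scored as resistance (R) or inhibition (I), and the MIC was taken from these scores. Triplicates.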

[2] = test system: Leptospira interrogans serovar Autumnalis; assay: Antibacterial activity against Leptospira interrogans serovar Autumnalis N2 at 31.25 ug/mL after 2 hrs by micro dilution assay; type: functional; outline: as §1
[3] = test system: Leptospira interrogans serovar Autumnalis; assay: Antibacterial activity against Leptospira interrogans serovar Autumnalis N2 at 500 ug/mL after 2 hrs by micro dilution assay; type: functional; outline: as §1
[4] = test system: Leptospira interrogans serovar Autumnalis; assay: Antibacterial activity against Leptospira interrogans serovar Autumnalis N2 at 125 ug/mL after 2 hrs by micro dilution assay; type: functional; outline: as §1
[5] = test system: Leptospira interrogans serovar Autumnalis; assay: Antibacterial activity against Leptospira interrogans serovar Autumnalis N2 at 250 ug/mL after 2 hrs by micro dilution assay; type: functional; outline: as §1
[6] = Antibacterial activity against Leptospira interrogans serovar Hebdomadis after 2 hrs by micro dilution assay; type: functional
[7] = Antibacterial activity against Leptospira interrogans serovar Ballum Mus 127 after 2 hrs by micro dilution assay; type: functional; settings: Mus 127, 2 h
[8] = Antibacterial activity against Leptospira interrogans serovar Grippotyphosa Moskva V after 2 hrs by micro dilution assay; type: functional
[9] = Antibacterial activity against Leptospira interrogans serovar Autumnalis N2 after 2 hrs by micro dilution assay; type: functional; settings: N2, 2 h
[10] = Antibacterial activity against Leptospira interrogans serovar Australis Ballico after 2 hrs by micro dilution assay; type: functional
[11] = Antibacterial activity against Leptospira interrogans serovar Bataviae Swart after 2 hrs by micro dilution assay; type: functional
[12] = Antibacterial activity against Leptospira interrogans serovar Javanica Poi after 2 hrs by micro dilution assay; type: functional
[13] = Antibacterial activity against Leptospira interrogans serovar Hardjo Hardjoprajitno after 2 hrs by micro dilution assay; type: functional
[14] = Antibacterial activity against Leptospira interrogans serovar Pomona after 2 hrs by micro dilution assay; type: functional
[15] = Antibacterial activity against Leptospira interrogans serovar Canicola Hond Utrecht IV after 2 hrs by micro dilution assay; type: functional
[16] = Antibacterial activity against Leptospira interrogans serovar Pyrogenes Salinem after 2 hrs by micro dilution assay; type: functional
[17] = Antibacterial activity against Leptospira interrogans serovar Icterohaemorrhagiae RGA after 2 hrs by micro dilution assay; type: functional
Leptospira interrogans [18] = assay: (§2) Antibacterial activity against Leptospira interrogans serovar Semaranga after 2 hrs by micro dilution assay; type: functional
[19] = as §2; type: functional
[20] = test system: Leptospira interrogans serovar Canicola; assay: (§3) Antibacterial activity against Leptospira interrogans serovar Canicola PAI-1 infected cyclophosphamide-treated BALB/c mouse assessed as mouse survival at 5 mg/kg, ip administered once daily for 3 days; type: functional
Outline: (§4)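 Cyclophosphamide-treated (Cy-)BALB/c mice were challenged with pathogenic Leptospira Canicola. They were dosed once daily for 3 days at 5, 10 or 20 mg/kg. Controls were untreated mice and doxycycline at 5 mg/kg once daily. Survival was recorded to the end of the study period. Kidneys were checked by 16S qPCR and by re-isolation in EMJH semi-solid medium.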

[21] = test system: Leptospira interrogans serovar Canicola; assay: Antibacterial activity against Leptospira interrogans serovar Canicola PAI-1 infected cyclophosphamide-treated BALB/c mouse assessed as inhibition of bacterial renal colonization at 20 mg/kg,ip using EMJH semi solid medium; type: functional, organism-based
Outline: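 Kidneys came from infected cyclophosphamide-treated BALB/c mice dosed once daily for 3 days, including at 20 mg/kg, alongside untreated infected controls. Leptospires were re-isolated by culturing kidney material in semi-solid EMJH medium.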

THP-1 [22] = assay: Induction of cell death in human THP1 cells at >= 75 ug/mL after 12 hrs by propidium iodide staining based confocal laser scanning microscopic method; settings: thp-1, 12 h
Outline: (§5)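 THP-1 cells were exposed for 12 h to a range of concentrations, then stained with propidium iodide. PI-positive apoptotic and necrotic cells were counted manually and expressed as a percentage. Controls were untreated cells and tert-butylhydroperoxide. Mean ± SD of triplicates.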

THP-1 [23] = assay: Cytotoxicity against human THP1 cells assessed as cell growth inhibition upto 25 ug/mL after 24 hrs by MTT assay; type: cell-based; settings: thp-1, 24 h
[24] = as §3; type: functional; settings: PAI-1, ip, 72 h; outline: as §4
THP-1 [25] = assay: Induction of cell death in human THP1 cells upto 25 ug/mL after 12 hrs by propidium iodide staining based confocal laser scanning microscopic method; settings: thp-1, 12 h; outline: as §5
[26] = Antibacterial activity against Leptospira interrogans serovar Canicola PAI-1 infected cyclophosphamide-treated BALB/c mouse assessed as mouse survival at 20 mg/kg, ip administered once daily for 3 days; type: functional; settings: PAI-1, ip, 72 h; outline: as §4
Leptospira interrogans [27] = assay: Inhibition of Leptospira rRNA gene amplification assessed as thresholod cycle by SYBR Green dye-based RT-qPCR method (reference value: 11.3)
THP-1 [28] = assay: Cytotoxicity against human THP1 cells assessed as cell growth inhibition at >=75 ug/mL after 24 hrs by MTT assay; type: cell-based; settings: thp-1, 24 h
[29] = test system: Leptospira interrogans serovar Canicola; assay: Antibacterial activity against Leptospira interrogans serovar Canicola PAI-1 infected cyclophosphamide-treated BALB/c mouse assessed as inhibition of bacterial renal colonization at 20 mg/kg,ip by RT-qPCR analysis; type: functional, organism-based
Outline: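 Cyclophosphamide-treated BALB/c mice were infected with pathogenic serovar Canicola, then dosed once daily for 3 days at 5, 10 or 20 mg/kg. Controls were untreated mice and doxycycline at 5 mg/kg once daily. Leptospiral load in kidney tissue was measured by qPCR for renal colonization.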

SMILES | Activity [1] | Activity [2] | Activity [3] | Activity [4] | Activity [5] | MIC [6] | MIC [7] | MIC [8] | MIC [9] | MIC [10] | MIC [11] | MIC [12] | MIC [13] | MIC [14] | MIC [15] | MIC [16] | MIC [17] | MIC [19] | also measured
COc1cc(OC)c2c(O)c3c(cc2c1)OC(C)CC3=O (stereo not given) | inactive | inactive | inactive | inactive | inactive |  |  |  |  |  |  |  |  |  |  |  |  |  | 
CCC1=C2C(=O)ON=C2CC(C)(C)O1 | inactive | inactive | Active | inactive | Active | 125 µg/mL (≈ 640 µM) | 250 µg/mL (≈ 1280 µM) | 250 µg/mL (≈ 1280 µM) | 250 µg/mL (≈ 1280 µM) | 250 µg/mL (≈ 1280 µM) | 125 µg/mL (≈ 640 µM) | 250 µg/mL (≈ 1280 µM) | 250 µg/mL (≈ 1280 µM) | 250 µg/mL (≈ 1280 µM) | 250 µg/mL (≈ 1280 µM) | 250 µg/mL (≈ 1280 µM) | 250 µg/mL (≈ 1280 µM) |  | MIC (Leptospira interrogans [18]): inactive
CC1(C)CC2=NOC(=O)C2=C(c2cccc3ccccc23)O1 | inactive | inactive | Active | inactive | Active | 250 µg/mL (≈ 852 µM) | 125 µg/mL (≈ 426 µM) | 250 µg/mL (≈ 852 µM) | 250 µg/mL (≈ 852 µM) | 125 µg/mL (≈ 426 µM) | 125 µg/mL (≈ 426 µM) | 500 µg/mL (≈ 1700 µM) | 500 µg/mL (≈ 1700 µM) | 500 µg/mL (≈ 1700 µM) | 250 µg/mL (≈ 852 µM) | 500 µg/mL (≈ 1700 µM) | 250 µg/mL (≈ 852 µM) | 500 µg/mL (≈ 1700 µM) | 
COc1ccc(C2=C3C(=O)ON=C3CC(C)(C)O2)cc1 | inactive | inactive | Active | inactive | Active | 250 µg/mL (≈ 915 µM) | 125 µg/mL (≈ 457 µM) | 250 µg/mL (≈ 915 µM) | 250 µg/mL (≈ 915 µM) | 125 µg/mL (≈ 457 µM) | 250 µg/mL (≈ 915 µM) | 250 µg/mL (≈ 915 µM) | 250 µg/mL (≈ 915 µM) | 250 µg/mL (≈ 915 µM) | 250 µg/mL (≈ 915 µM) | 250 µg/mL (≈ 915 µM) | 250 µg/mL (≈ 915 µM) | 500 µg/mL (≈ 1830 µM) | 
COc1cc(OC)c2c(O)c3c(cc2c1)OC(C)C(C)C3=O (stereo not given) | inactive | inactive | inactive | inactive | inactive |  |  |  |  |  |  |  |  |  |  |  |  |  | 
C[C@H]1c2cccc(O)c2C(=O)C2=C(O)[C@]3(O)C(=O)C(C(N)=O)=C(O)[C@@H](N(C)C)[C@@H]3[C@@H](O)[C@@H]21.O [DOXYCYCLINE] | inactive | inactive | Active | inactive | Active | 200 µg/mL | 100 µg/mL | 200 µg/mL | 200 µg/mL | 200 µg/mL | 100 µg/mL | 200 µg/mL | 100 µg/mL | 100 µg/mL | 200 µg/mL | 200 µg/mL | 200 µg/mL | 100 µg/mL | Activity [20]: Active
CC1CC(=O)c2c(cc3ccccc3c2O)O1 (stereo not given) | inactive | inactive | Active | inactive | Active |  |  |  |  |  |  |  |  |  |  |  |  |  | 
CC1(C)CC2=NOC(=O)C2=C(c2cccs2)O1 | inactive | inactive | Active | inactive | Active | 250 µg/mL (≈ 1000 µM) | 250 µg/mL (≈ 1000 µM) | 250 µg/mL (≈ 1000 µM) | 250 µg/mL (≈ 1000 µM) | 250 µg/mL (≈ 1000 µM) | 250 µg/mL (≈ 1000 µM) | 250 µg/mL (≈ 1000 µM) | 250 µg/mL (≈ 1000 µM) | 250 µg/mL (≈ 1000 µM) | 62.5 µg/mL (≈ 251 µM) | 125 µg/mL (≈ 501 µM) | 250 µg/mL (≈ 1000 µM) |  | inhibition [21]: Active; Activity (THP-1 [22]): Toxic; Activity (THP-1 [23]): Non-Toxic; survival at 5 mg/kg [24]: 20%; Activity (THP-1 [25]): Non-Toxic; survival at 20 mg/kg [26]: 95%; Activity (Leptospira interrogans [27]): 18.5; Activity (THP-1 [28]): Toxic; inhibition [29]: Active; MIC (Leptospira interrogans [18]): inactive
CC1(C)CC2=NOC(=O)C2=C(c2ccccc2Cl)O1 | inactive | inactive | inactive | inactive | inactive |  |  |  |  |  |  |  |  |  |  |  |  |  | 

Source: ChEMBL document CHEMBL4041461, “Discovery of 6,7-dihydro-3H-pyrano[4,3-c]isoxazol-3-ones as a new class of pathogen specific anti-leptospiral agents” (Eur J Med Chem, 2017)
